This is an account of results in paper PMC10515597 (ACS Omega, 2023).

Where a SMILES comes first, the peptide text is derived from it. Bridges are numbered along the chain shown (N, C = ends). Roman numbers before positions name the chains, in order. The star is where a group is joined. X2 = O=C(N=C(NCc1ccc(C(=O)*)cc1)Nc1ccc(Br)cc1)c1ccccc1

Data set [1] relates to Leishmania amazonensis amastigotes. The settings on record: read-out: IC50-ama; L. amazonensis amastigotes ref 28; cited from earlier work.
Data set [2] deals with L. amazonensis intracellular amastigotes. The data set can be described thus: Antiamastigote activity in infected macrophages. It counts as cell-based, Leishmania amazonensis. As to conditions: 24 h; for IC50: Leishmania amazonensis, Macrophage, read-out: IC50 amastigote. The method, boiled down: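 Swiss mouse peritoneal macrophages (3 × 10⁵ cells mL⁻¹, complete RPMI-1640) adhered on coverslips for 4 h at 37 °C, 5% CO₂. They were infected 18 h with stationary-phase L. amazonensis promastigotes (MPRO/BR/1972/M1841-LV-79) at 10:1 and washed. Test compound (0.02–10 μM) was added for 24 h. Giemsa-stained cells were counted for infection index (% infected cells × parasites per infected cell). IC50 by nonlinear regression. Duplicates, three independent experiments.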

Data set [3] concerns L. mexicana intracellular amastigotes. The data set can be described thus: Antiamastigote activity in infected macrophages. It is filed as cell-based. As to conditions: Leishmania mexicana, Macrophage, 48 h, read-out: IC50 amastigote. The method, boiled down:
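Swiss mouse peritoneal macrophages (3 × 10⁵ cells mL⁻¹, complete RPMI-1640) adhered on coverslips for 4 h at 37 °C, 5% CO₂. They were infected 8 h with stationary-phase L. mexicana promastigotes (MNYC/BZ/62/M379) at 10:1 and washed. Test compound (0.02–10 μM) was added for 48 h. Giemsa-stained cells were counted for infection index (% infected cells × parasites per infected cell). IC50 by nonlinear regression. Duplicates, three independent experiments.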

Data set [4] has as its system L. amazonensis promastigotes. The data set can be described thus: Antipromastigote assay, viable promastigotes counted with trypan blue. It is filed as cell-based. As to conditions: Leishmania amazonensis, 72 h, read-out: IC50 promastigote. The method, boiled down:
(§1)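 Promastigotes were grown at 28 °C to mid-log phase: L. amazonensis (MPRO/BR/1972/M1841-LV-79) in LIT medium, L. mexicana (MNYC/BZ/62/M379) in Schneider's medium with 10% heat-inactivated FBS. Exponential-phase cells were plated at 1 × 10⁷ mL⁻¹ with test compound 1.28–100 μM. After 72 h, viable promastigotes were counted by trypan blue in a Neubauer chamber. Duplicates, three independent experiments.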

Data set [5] concerns L. mexicana promastigotes. The data set is described as above. As to conditions: Leishmania mexicana, read-out: IC50 promastigote. It counts as cell-based. The method, boiled down:
as §1

Data set [6] is described as follows: Cytotoxic activity, MTT colorimetric method. It is filed as cell-based, Swiss mice. As to conditions: Swiss, mouse, murine peritoneal macrophages.

Take `C[C@@H]1[C@H](O)[C@@H](C)/C=C/C=C/C=C/C=C/C=C/C=C/C=C/[C@H](O[C@@H]2O[C@H](C)[C@@H](O)[C@H](N)[C@@H]2O)C[C@@H]2O[C@](O)(C[C@@H](O)C[C@@H](O)[C@H](O)CC[C@@H](O)C[C@@H](O)CC(=O)O[C@H]1C)C[C@H](O)[C@H]2C(=O)O` [Amph B, amphotericin B]: the IC50 in data set [1] was 4.9 µM; in data set [2], 0.63 ± 0.02 µM; in data set [3], 0.73 ± 0.2 µM; in data set [4], 0.7 ± 0.2 µM; in data set [5], 0.45 ± 1.2 µM.
Turning to `O=C(O)c1ccc(CN/C(=N/C(=O)c2ccccc2)Nc2ccc(Br)cc2)cc1` [GVL1, (Z)-4-((2-benzoyl-3-(4-bromophenyl)guanidino)methyl) benzoic acid], the IC50 came out at 8.9 ± 1.41 µM in data set [2], 7.5 ± 3.53 µM in data set [3], 34.4 ± 0.1 µM in data set [4] and 51.8 ± 0.1 µM in data set [5].
For the compound `O=C(NC(=Nc1ccc(Br)cc1)NCc1ccccc1)c1ccccc1` [LQOF-G2, N-benzoyl-N′-benzyl-N″(4-bromophenyl)guanidine], the IC50 in data set [1] is 5.6 µM; in data set [2], 5.6 ± 2.5 µM; in data set [4], 19.6 ± 0.2 µM. For the same compound, in data set [6], the CC50 was found to be 737.9 ± 1.4 µM.
`CC(C)C[C@H](NC(=O)[C@H](Cc1c[nH]cn1)NC(=O)[C@H](Cc1ccc(O)cc1)NC(=O)[C@H](CCCNC(=N)N)NC(=O)[C@H](Cc1ccc(O)cc1)NC(=O)[C@H](CCCCN)NC(=O)[C@@H](N)CCCCN)C(=O)N[C@@H](CCCCN)C(=O)N1CCC[C@H]1C(=O)N[C@@H](Cc1ccccc1)C(=O)NCCCC[C@H](NC(=O)[C@H](Cc1ccccc1)NC(=O)[C@@H]1CCCN1C(=O)[C@H](CCCCN)NC(=O)[C@H](CC(C)C)NC(=O)[C@H](Cc1c[nH]cn1)NC(=O)[C@H](Cc1ccc(O)cc1)NC(=O)[C@H](CCCNC(=N)N)NC(=O)[C@H](Cc1ccc(O)cc1)NC(=O)[C@H](CCCCN)NC(=O)[C@H](CCCCN)NC(=O)c1ccc(CNC(=NC(=O)c2ccccc2)Nc2ccc(Br)cc2)cc1)C(N)=O` [(GVL1)-p-Bt] (I: X2-KKYRYHLKPFK-NH2 / II: H-KKYRYHLKPF; amide I:11-II:C): the “infection rate, fold lower than untreated cells and Amph B” value in data set [2] (L. amazonensis, at the tested concentrations (10 and 5 μM)) was 3–4 fold.

The term IC50 denotes the concentration needed to halve the response being measured. As a reminder, the CC50 is the concentration at which the toxic effect on the cells reaches its halfway point.
